ChEMBL document CHEMBL1157184, “Hymenoic acid, a novel specific inhibitor of human DNA polymerase lambda from a fungus of Hymenochaetaceae sp” (Bioorg Med Chem, 2008)
Calls of active or inactive are those of the source. The rule behind the calls is not given here.

Assays:
[1] = target: T1, DNA polymerase kappa (Homo sapiens) (UniProt Q9UBT6); assay: Inhibition of human DNA polymerase kappa at 200 uM
T1 sequence (whole entry): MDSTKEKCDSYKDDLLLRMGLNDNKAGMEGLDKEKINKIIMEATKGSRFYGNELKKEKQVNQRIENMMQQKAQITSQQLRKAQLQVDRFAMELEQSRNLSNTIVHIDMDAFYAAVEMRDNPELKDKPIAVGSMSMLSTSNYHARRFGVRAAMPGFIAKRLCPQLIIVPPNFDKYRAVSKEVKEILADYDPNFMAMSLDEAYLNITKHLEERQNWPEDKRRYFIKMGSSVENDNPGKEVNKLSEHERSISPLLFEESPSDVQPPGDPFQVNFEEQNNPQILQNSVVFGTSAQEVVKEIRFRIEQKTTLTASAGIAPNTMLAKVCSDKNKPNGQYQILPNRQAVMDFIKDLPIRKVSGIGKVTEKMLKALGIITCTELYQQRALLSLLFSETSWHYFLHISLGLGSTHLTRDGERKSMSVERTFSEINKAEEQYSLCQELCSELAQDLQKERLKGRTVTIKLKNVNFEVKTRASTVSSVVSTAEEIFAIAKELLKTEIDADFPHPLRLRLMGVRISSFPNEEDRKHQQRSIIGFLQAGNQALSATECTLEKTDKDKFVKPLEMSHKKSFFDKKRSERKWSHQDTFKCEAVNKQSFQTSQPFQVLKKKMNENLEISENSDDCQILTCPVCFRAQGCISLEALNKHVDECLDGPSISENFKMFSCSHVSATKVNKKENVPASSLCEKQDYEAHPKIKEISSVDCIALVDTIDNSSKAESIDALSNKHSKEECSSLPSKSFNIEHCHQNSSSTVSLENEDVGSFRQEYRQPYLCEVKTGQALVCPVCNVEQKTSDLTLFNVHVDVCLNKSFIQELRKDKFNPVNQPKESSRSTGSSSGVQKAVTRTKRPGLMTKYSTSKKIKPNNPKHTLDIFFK
Summary of the method: (§1)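 Compound dissolved in DMSO and sonicated 30 s, then held with each polymerase (final 0.05 U) in 50 mM Tris-HCl pH 7.5, 1 mM DTT, 50% glycerol, 0.1 mM EDTA at 0 °C for 10 min. Reaction with poly(dA)/oligo(dT)12-18 and dTTP ran 60 min at 37 °C (Taq at 74 °C). Activity relative to no-compound control; means ± SEM, four independent experiments.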

[2] = target: DNA polymerase (Drosophila melanogaster) (UniProt Q9GV40); assay: Inhibition of fruit fly DNA polymerase epsilon at 200 uM; summary of the method: as §1
Sequence of DNA polymerase (Drosophila melanogaster) (Q9GV40 as listed by the source): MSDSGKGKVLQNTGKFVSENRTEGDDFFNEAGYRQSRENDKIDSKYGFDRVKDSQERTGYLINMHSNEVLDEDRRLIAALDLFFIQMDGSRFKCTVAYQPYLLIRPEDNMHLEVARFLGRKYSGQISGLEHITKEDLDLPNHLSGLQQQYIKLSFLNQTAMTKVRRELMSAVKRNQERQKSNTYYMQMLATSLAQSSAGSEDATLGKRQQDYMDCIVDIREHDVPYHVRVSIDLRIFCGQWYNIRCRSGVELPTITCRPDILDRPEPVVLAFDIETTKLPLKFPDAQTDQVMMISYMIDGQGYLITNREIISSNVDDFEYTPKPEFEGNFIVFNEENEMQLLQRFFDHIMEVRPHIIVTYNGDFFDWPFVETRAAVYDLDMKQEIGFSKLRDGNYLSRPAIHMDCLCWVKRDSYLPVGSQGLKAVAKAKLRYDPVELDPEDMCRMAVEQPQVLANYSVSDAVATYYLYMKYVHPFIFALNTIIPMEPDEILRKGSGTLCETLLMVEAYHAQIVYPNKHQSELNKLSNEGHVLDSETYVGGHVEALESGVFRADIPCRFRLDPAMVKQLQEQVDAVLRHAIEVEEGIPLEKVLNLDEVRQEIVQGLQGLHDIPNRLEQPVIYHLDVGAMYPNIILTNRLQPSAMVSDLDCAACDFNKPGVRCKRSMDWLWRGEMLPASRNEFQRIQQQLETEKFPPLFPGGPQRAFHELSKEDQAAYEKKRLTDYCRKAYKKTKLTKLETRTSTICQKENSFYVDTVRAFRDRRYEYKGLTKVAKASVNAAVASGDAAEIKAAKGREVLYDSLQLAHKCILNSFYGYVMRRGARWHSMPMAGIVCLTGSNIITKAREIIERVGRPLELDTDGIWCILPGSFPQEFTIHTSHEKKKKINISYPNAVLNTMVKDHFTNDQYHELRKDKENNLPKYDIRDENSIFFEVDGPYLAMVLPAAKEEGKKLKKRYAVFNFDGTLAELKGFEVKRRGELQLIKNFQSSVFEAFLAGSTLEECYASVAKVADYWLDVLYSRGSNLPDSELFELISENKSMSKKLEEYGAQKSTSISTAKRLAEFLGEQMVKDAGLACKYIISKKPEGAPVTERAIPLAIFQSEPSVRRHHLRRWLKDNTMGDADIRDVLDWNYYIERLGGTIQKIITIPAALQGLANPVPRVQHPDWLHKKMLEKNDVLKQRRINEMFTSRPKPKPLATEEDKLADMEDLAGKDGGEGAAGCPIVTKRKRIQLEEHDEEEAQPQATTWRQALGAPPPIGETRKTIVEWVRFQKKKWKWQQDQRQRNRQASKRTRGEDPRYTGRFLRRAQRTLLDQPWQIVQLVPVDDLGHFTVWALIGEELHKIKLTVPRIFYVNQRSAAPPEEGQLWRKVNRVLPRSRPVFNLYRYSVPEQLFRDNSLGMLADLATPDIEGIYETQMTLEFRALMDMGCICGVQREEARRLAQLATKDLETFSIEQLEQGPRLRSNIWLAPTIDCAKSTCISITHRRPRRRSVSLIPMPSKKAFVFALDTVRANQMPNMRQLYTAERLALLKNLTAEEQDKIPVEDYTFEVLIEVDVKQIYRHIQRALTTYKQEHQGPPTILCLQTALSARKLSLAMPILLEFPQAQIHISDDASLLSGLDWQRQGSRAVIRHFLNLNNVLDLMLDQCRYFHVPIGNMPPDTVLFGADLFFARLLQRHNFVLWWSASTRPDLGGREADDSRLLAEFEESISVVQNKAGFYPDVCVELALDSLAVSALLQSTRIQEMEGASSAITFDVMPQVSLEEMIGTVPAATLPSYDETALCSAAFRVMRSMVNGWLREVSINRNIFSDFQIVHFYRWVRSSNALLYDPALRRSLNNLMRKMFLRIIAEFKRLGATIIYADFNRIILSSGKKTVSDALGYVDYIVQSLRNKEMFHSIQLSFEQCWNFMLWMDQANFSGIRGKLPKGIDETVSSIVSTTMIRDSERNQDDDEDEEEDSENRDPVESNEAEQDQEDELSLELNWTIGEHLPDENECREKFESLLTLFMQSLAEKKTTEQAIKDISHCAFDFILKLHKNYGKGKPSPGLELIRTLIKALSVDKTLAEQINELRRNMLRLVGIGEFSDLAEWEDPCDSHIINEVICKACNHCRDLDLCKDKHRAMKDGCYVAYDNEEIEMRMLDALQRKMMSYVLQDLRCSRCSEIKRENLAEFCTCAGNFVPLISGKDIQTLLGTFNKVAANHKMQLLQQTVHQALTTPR

[3] = system: Human immunodeficiency virus; assay: Inhibition of HIV reverse transcriptase at 200 uM
Oncorhynchus masou = assay: Inhibition of fish DNA polymerase delta at 200 uM; summary of the method: as §1
Oryza sativa = assay: Inhibition of rice DNA polymerase lambda at 200 uM; summary of the method: as §1
[4] = target: T2, DNA polymerase lambda (Homo sapiens) (UniProt Q9UGP5); assay: Inhibition of human DNA polymerase lambda at 200 uM; summary of the method: as §1
T2 sequence (whole entry): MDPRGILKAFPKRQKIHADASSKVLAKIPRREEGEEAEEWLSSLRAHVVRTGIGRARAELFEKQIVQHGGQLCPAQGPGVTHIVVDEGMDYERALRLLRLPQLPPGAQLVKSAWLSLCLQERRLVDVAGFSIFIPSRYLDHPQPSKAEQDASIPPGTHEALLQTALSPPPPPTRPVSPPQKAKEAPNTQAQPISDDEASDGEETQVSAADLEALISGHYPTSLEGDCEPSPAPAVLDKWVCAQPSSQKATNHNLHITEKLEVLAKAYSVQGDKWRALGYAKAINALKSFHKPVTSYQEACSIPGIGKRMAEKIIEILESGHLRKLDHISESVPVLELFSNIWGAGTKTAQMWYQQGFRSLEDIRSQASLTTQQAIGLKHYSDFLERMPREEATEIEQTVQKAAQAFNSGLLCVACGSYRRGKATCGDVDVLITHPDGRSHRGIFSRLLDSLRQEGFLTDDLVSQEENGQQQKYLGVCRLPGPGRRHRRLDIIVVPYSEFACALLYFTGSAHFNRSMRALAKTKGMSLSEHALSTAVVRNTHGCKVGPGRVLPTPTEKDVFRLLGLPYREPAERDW

[5] = system: T7 RNA polymerase (Bacteriophage T7); assay: Inhibition of T7 RNA polymerase at 200 uM
Drosophila melanogaster = assay: Inhibition of fruit fly DNA polymerase beta at 200 uM; summary of the method: as §1
Bos taurus = species: Bos taurus; assay: Inhibition of bovine deoxyribonuclease 1 at 200 uM
Summary of the method: (§2)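 Each enzyme (0.05 U) was incubated with 200 μM compound. Activity was expressed as a percentage of the activity without compound (100%). Means ± SEM of four independent experiments.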

Homo sapiens = species: Homo sapiens; assay: Inhibition of human topoisomerase type 1 at 200 uM; summary of the method: as §2

SMILES: C/C(=C\CC[C@H](C)C(=O)O)[C@H]1CC[C@H](C(=O)O)CC1
- Activity [1]: inactive
- Activity [2]: inactive
- Activity [3]: inactive
- Activity (Oncorhynchus masou): inactive
- Activity (Oryza sativa): Active
- Activity [4]: Active
- Activity [5]: inactive
- Activity (Drosophila melanogaster): inactive
- Activity (Bos taurus): inactive
- Activity (Homo sapiens): inactive
